“Also recorded” adds a separate entry of the source.
Assays:
[1] = test system: S. typhimurium strains TA98 and TA100; assay: Abbreviated Ames; format: cell-based; conditions: plate incorporation, up to 5000 μg/plate, ±S9
Summary of the method: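 Salmonella TA98 and TA100 plate-incorporation assay per OECD 471, run with and without rat liver S9. Test compound and its decarboxylated impurity were tested at concentrations up to and including 5000 µg/plate, with vehicle and positive controls. Revertant colony counts were compared with vehicle control, and bacterial toxicity was recorded.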

[2] = test system: bred female Crl:CD(SD) rats; assay: Definitive developmental toxicity study; format: in vivo, rat
Summary of the method: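 Bred female Crl:CD(SD) rats, 25/group, dosed once daily by oral gavage at 0, 250, 500 or 1000 mg/kg/day from gestation Days 6 through 20. Laparohysterectomy on gestation Day 21. Uteri, placentae and ovaries were examined; viable and dead fetuses, early and late resorptions, implantations and corpora lutea were counted; gravid uterine weight, net body weight and fetal weights were recorded.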

[3] = In vitro oxidative metabolism, rat liver microsomes; format: in vitro ADME
Summary of the method: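 Pooled mixed-gender liver microsomes (human or Sprague-Dawley rat) were incubated with test compound plus NADPH for 60 min at 37 °C, then quenched with acetonitrile. Controls: time-zero and 60-min incubations without NADPH, plus testosterone incubations to confirm microsomal activity. Metabolites were sought by LC/MS full-scan analysis with UV detection at 214, 240 and 254 nm.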

[4] = Relative oral bioavailability of sodium, phosphate and hemisulfate salts in rats; format: in vivo, Sprague-Dawley rats
Summary of the method: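 Male Sprague-Dawley rats, 4/group, received a single 30 mg/kg oral gavage dose in 1% methylcellulose of either parent acid or its sodium, phosphate or sulfate salt. Jugular-catheter blood was drawn at about 15 and 30 min and at 1, 2, 4, 8 and 24 h. Plasma parent was measured by LC/MS/MS with an internal standard. Relative AUClast and Cmax were corrected for molecular-weight differences.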

[5] = Excretion in urine and feces of rats; format: in vivo, Sprague-Dawley rats; conditions: 10 mg/kg oral
[6] = test system: S. typhimurium strains TA98, TA100, TA1535, TA1537 and E. coli strain WP2 uvrA; assay: Bacterial reverse mutation test; format: cell-based, Escherichia coli; conditions: 51-5000 ug/plate, plate incorporation and pre-incubation, ±S9
[7] = test system: bred female Crl:CD(SD) rats; assay: Dose range-finding developmental toxicity study; format: in vivo, rat; conditions: 125, 250, 500, 1000 mg/kg/day oral gavage, gestation Days 6-20
[8] = test system: human peripheral blood lymphocytes (HPBL); assay: In vitro chromosome aberration test; format: cell-based; conditions: 125-500 ug/mL, 3 h ±S9, 20 h -S9
Summary of the method: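 Human peripheral blood lymphocytes were exposed to the sodium salt of the test compound (0–500 µg/mL) per OECD 473, with solvent and positive controls (mitomycin C −S9, cyclophosphamide +S9). Exposures: 3 h and 20 h without S9, and 3 h with S9 from phenobarbital/5,6-benzoflavone-induced male Sprague-Dawley rat liver. Structural and numerical aberrations were scored at 125, 250 and 500 µg/mL for each condition.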

[9] = male, Sprague-Dawley, rat, plasma, po, 30 mg/kg

For `Cc1nc2cccc(OCC(C)(C)C(=O)NC(C)C)c2c(N)c1C(=O)O` [S9632, 4-amino-5-(3-(isopropylamino)-2,2-dimethyl-3-oxopropoxy)-2-methylquinoline-3-carboxylic acid], which “Mutagenicity, result” value [1] is on record?
Its value is “not mutagenic”.

What about the “Corpora Lutea, Mean” value ([2]; 250 mg/kg/d) of the same molecule?
Its value is 16.3.

What about the “Corpora Lutea, Total” value ([2]; 250 mg/kg/d) of the same molecule?
Its value is 407.

What about the “Dead fetuses, Mean” value ([2]; 250 mg/kg/d) of the same molecule?
Its value is 0.

What about the “Dead fetuses, Total” value ([2]; 250 mg/kg/d) of the same molecule?
Its value is 0.

And the “Fetal Wt., Mean” value ([2]; 250 mg/kg/d)?
The value was 5.5 g.

And the “Fetuses Sex F, Mean” value ([2]; 250 mg/kg/d)?
Its value is 6.8.

What about the “Fetuses Sex F, Total” value ([2]; 250 mg/kg/d) of the same molecule?
Its value is 169.

And the “Fetuses Sex M, Mean” value ([2]; 250 mg/kg/d)?
The value was 7.6.

What about the “Fetuses Sex M, Total” value ([2]; 250 mg/kg/d) of the same molecule?
The value was 189.

What about the “Implant. sites, Mean” value ([2]; 250 mg/kg/d) of the same molecule?
The value was 15.3.

What about the “Implant. sites, Total” value ([2]; 250 mg/kg/d) of the same molecule?
Its value is 382.

What about the “Post-implant. loss, Mean” value ([2]; 250 mg/kg/d) of the same molecule?
Its value is 1.0.

What about the “Post-implant. loss, Total” value ([2]; 250 mg/kg/d) of the same molecule?
Its value is 24.

What about the “Pre-implant. loss, Mean” value ([2]; 250 mg/kg/d) of the same molecule?
Its value is 1.0.

And the “Pre-implant. loss, Total” value ([2]; 250 mg/kg/d)?
Its value is 25.

What about the “Resorptions Early, Mean” value ([2]; 250 mg/kg/d) of the same molecule?
The value was 1.0.

And the “Resorptions Early, Total” value ([2]; 250 mg/kg/d)?
The value was 24.

What about the “Resorptions Late, Mean” value ([2]; 250 mg/kg/d) of the same molecule?
The value was 0.

And the “Resorptions Late, Total” value ([2]; 250 mg/kg/d)?
Its value is 0.

And the “Viable fetuses, Mean” value ([2]; 250 mg/kg/d)?
Its value is 14.3.

What about the “Viable fetuses, Total” value ([2]; 250 mg/kg/d) of the same molecule?
The value was 358.

And the “Malformations, fetuses (litters)” value ([2]; 250 mg/kg/day)?
The value was 1(1).

And the “Corpora Lutea, Mean” value ([2]; 500 mg/kg/d)?
The value was 16.8.

What about the “Corpora Lutea, Total” value ([2]; 500 mg/kg/d) of the same molecule?
The value was 421.

And the “Dead fetuses, Mean” value ([2]; 500 mg/kg/d)?
Its value is 0.

And the “Dead fetuses, Total” value ([2]; 500 mg/kg/d)?
Its value is 0.

What about the “Fetal Wt., Mean” value ([2]; 500 mg/kg/d) of the same molecule?
Its value is 5.4 g.

What about the “Fetuses Sex F, Mean” value ([2]; 500 mg/kg/d) of the same molecule?
Its value is 7.4.

What about the “Fetuses Sex F, Total” value ([2]; 500 mg/kg/d) of the same molecule?
Its value is 184.

What about the “Fetuses Sex M, Mean” value ([2]; 500 mg/kg/d) of the same molecule?
The value was 7.1.

What about the “Fetuses Sex M, Total” value ([2]; 500 mg/kg/d) of the same molecule?
The value was 177.

What about the “Implant. sites, Mean” value ([2]; 500 mg/kg/d) of the same molecule?
Its value is 15.3.

What about the “Implant. sites, Total” value ([2]; 500 mg/kg/d) of the same molecule?
Its value is 383.

What about the “Post-implant. loss, Mean” value ([2]; 500 mg/kg/d) of the same molecule?
Its value is 0.9.

What about the “Post-implant. loss, Total” value ([2]; 500 mg/kg/d) of the same molecule?
The value was 22.

What about the “Pre-implant. loss, Mean” value ([2]; 500 mg/kg/d) of the same molecule?
The value was 1.5.

What about the “Pre-implant. loss, Total” value ([2]; 500 mg/kg/d) of the same molecule?
The value was 38.

What about the “Resorptions Early, Mean” value ([2]; 500 mg/kg/d) of the same molecule?
Its value is 0.5.

What about the “Resorptions Early, Total” value ([2]; 500 mg/kg/d) of the same molecule?
The value was 12.

And the “Resorptions Late, Mean” value ([2]; 500 mg/kg/d)?
The value was 0.4.

And the “Resorptions Late, Total” value ([2]; 500 mg/kg/d)?
Its value is 10.

What about the “Viable fetuses, Mean” value ([2]; 500 mg/kg/d) of the same molecule?
The value was 14.4.

And the “Viable fetuses, Total” value ([2]; 500 mg/kg/d)?
The value was 361.

And the “Malformations, fetuses (litters)” value ([2]; 500 mg/kg/day)?
Its value is 1(1).

And the “Corpora Lutea, Mean” value ([2]; 1000 mg/kg/d)?
The value was 16.5.

And the “Corpora Lutea, Total” value ([2]; 1000 mg/kg/d)?
Its value is 413.

What about the “Dead fetuses, Mean” value ([2]; 1000 mg/kg/d) of the same molecule?
Its value is 0.

What about the “Dead fetuses, Total” value ([2]; 1000 mg/kg/d) of the same molecule?
Its value is 0.

What about the “Fetal Wt., Mean” value ([2]; 1000 mg/kg/d) of the same molecule?
Its value is 5.6 g.

What about the “Fetuses Sex F, Mean” value ([2]; 1000 mg/kg/d) of the same molecule?
The value was 7.8.

And the “Fetuses Sex F, Total” value ([2]; 1000 mg/kg/d)?
The value was 194.

And the “Fetuses Sex M, Mean” value ([2]; 1000 mg/kg/d)?
The value was 7.2.

What about the “Fetuses Sex M, Total” value ([2]; 1000 mg/kg/d) of the same molecule?
Its value is 181.

What about the “Implant. sites, Mean” value ([2]; 1000 mg/kg/d) of the same molecule?
Its value is 15.7.

What about the “Implant. sites, Total” value ([2]; 1000 mg/kg/d) of the same molecule?
The value was 393.

What about the “Post-implant. loss, Mean” value ([2]; 1000 mg/kg/d) of the same molecule?
The value was 0.7.

And the “Post-implant. loss, Total” value ([2]; 1000 mg/kg/d)?
Its value is 18.

What about the “Pre-implant. loss, Mean” value ([2]; 1000 mg/kg/d) of the same molecule?
Its value is 0.80.

And the “Pre-implant. loss, Total” value ([2]; 1000 mg/kg/d)?
Its value is 20.

What about the “Resorptions Early, Mean” value ([2]; 1000 mg/kg/d) of the same molecule?
Its value is 0.7.

And the “Resorptions Early, Total” value ([2]; 1000 mg/kg/d)?
The value was 18.

What about the “Resorptions Late, Mean” value ([2]; 1000 mg/kg/d) of the same molecule?
Its value is 0.

What about the “Resorptions Late, Total” value ([2]; 1000 mg/kg/d) of the same molecule?
The value was 0.

And the “Viable fetuses, Mean” value ([2]; 1000 mg/kg/d)?
The value was 15.0.

And the “Viable fetuses, Total” value ([2]; 1000 mg/kg/d)?
Its value is 375.

And the “Malformations, fetuses (litters)” value ([2]; 1000 mg/kg/day)?
Its value is 3(3).

What about the “Metabolism (Phase I biotransformations)” value ([3]; 10 µM, 60 min, 37 °C, NADPH) of the same molecule?
Its value is “not metabolized; also recorded: No Phase I biotransformations”.

And the “Level above which no metabolism was observed” value ([3]; 60 min incubation)?
The value was ≤ 0.1 % of the parent drug.

And the AUC(0-t) [4, 9]?
Its AUC(0-t) is 59.6 ± 26.1 ng·h/mL.

And the Cmax [4, 9]?
The Cmax was 38.7 ± 24.5 ng/mL.

What about the “%Cmax Relative to S9632” value ([4]; single oral 30 mg/kg, male rats, corrected for molecular weight) of the same molecule?
Its value is 100.0%.

What about the “Oxidative metabolites (M + 16) in fecal samples” value [5] of the same molecule?
The value was “not detectable”.

What about the “Oxidative metabolites (M + 16) in urine” value [5] of the same molecule?
The value was “trace amounts”.

What about the “Reverse mutation (in vitro), result” value [6] of the same molecule?
Its value is “Negative”.

And the Findings [7]?
The Findings was “No maternal toxicity or effects on intrauterine growth and survival up to 1000 mg/kg/day”.

And the “Chromosome aberration (in vitro), result” value [8]?
Its value is “Negative”.

Source: article PMC5598146 (Toxicology Reports, 2015)
